The source made the active and inactive calls. No cut-off for these calls is given here.
Assays:
[1] = target: Cell division cycle protein 20 homolog (Homo sapiens, UniProt Q12834); assay: Binding affinity to CDC20 (unknown origin) by SPR analysis
How it was run: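 Recombinant human Cdc20 (>95% pure) coupled by EDC/NHS to an acid-coupling chip; PBS pH 7.4 running buffer. Compounds injected as a gradient dilution series starting at 200 μM, 120-140 s association, 160 s dissociation. Steady-state values plotted against concentration; K_D from a one-to-one / single-site model.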

Tubulin (Homo sapiens) [2] = target: T1, Tubulin (Homo sapiens) (UniProt P68371+Q9H4B7+P0DPH7+P68366+Q13509+Q71U36+P04350+Q3ZCM7+P07437+P68363+Q9BQE3+Q6PEY2+Q13885+Q9BVA1+Q9BUF5); assay: Inhibition of tubulin polymerization in human HepG2 cells assessed as condensed chromosome formation at 0.3 uM incubated for 48 hrs by immunofluorescent staining; format: cell-based
How it was run: (§1)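 HepG2 treated 48 h (vehicle 0.1% DMSO; 0.3 μM paclitaxel reference). Fixed in formaldehyde, permeabilized with Triton X-100, BSA-blocked, anti-α-tubulin overnight at 4°C, fluorescent secondary, DAPI counterstain; imaged for microtubule network and chromosome morphology.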

HepG2 [3] = assay: Induction of apoptosis in human HepG2 cells assessed as late apoptotic cells level at 0.3 uM incubated for 24 hrs by Annexin V-FITC/PI staining based flow cytometry (reference value: 5.12%); format: functional
HepG2 [4] = assay: Induction of apoptosis in human HepG2 cells assessed as increase in cleaved PARP level at 0.03 to 0.3 uM incubated for 48 hrs by Western blot analysis; format: functional, cell-based
How it was run: (§2)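 HepG2 cells treated 48 h. Lysates in RIPA buffer with protease/phosphatase inhibitors; 25 μg protein run on SDS-PAGE, transferred to PVDF, blocked in 5% milk/TBST, primary antibodies overnight at 4°C (caspase-3, cleaved caspase-3, cleaved PARP), HRP secondary 1 h at room temperature, ECL detection; densitometry quantified.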

HepG2 [5] = assay: Cytotoxicity in human HepG2 cells assessed as reduction in cell viability incubated for 48 hrs by MTT assay; format: functional, cell-based; conditions: HepG2, 48 h
How it was run: (§3)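 Cells grown at 37°C, 5% CO₂ (HepG2, OVCAR-3, Caov-3 in DMEM + 10% FBS; A549, HeLa, A375, MCF-7 in RPMI 1640 + 10% FBS). Seeded at 4-5×10³/well in triplicate, adhered overnight, exposed to 0.03–300 μM (DMSO <0.1%) for 48 h. MTT added for 4 h, formazan dissolved in DMSO, absorbance read. IC50 from dose–response curves, mean ± SD of at least three independent experiments.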

MCF7 = assay: Cytotoxicity in human MCF7 cells assessed as reduction in cell viability incubated for 48 hrs by MTT assay; format: functional, cell-based; conditions: MCF7, 48 h; how it was run: as §3
HepG2 [6] = assay: Induction of apoptosis in human HepG2 cells assessed as viable cells level at 0.3 uM incubated for 24 hrs by Annexin V-FITC/PI staining based flow cytometry (reference value: 89.38%); format: functional
A-375 = assay: Cytotoxicity in human A375 cells assessed as reduction in cell viability incubated for 48 hrs by MTT assay; format: functional, cell-based; conditions: A-375, 48 h; how it was run: as §3
Caov-3 cell line = assay: Cytotoxicity in human Caov3 cells assessed as reduction in cell viability incubated for 48 hrs by MTT assay; format: functional, cell-based; conditions: Caov-3, 48 h; how it was run: as §3
HepG2 [7] = assay: Inhibition of cell invasion in human HepG2 cells assessed as retardation of cell penetration through matrigel-coated membranes at 0.3 uM incubated for 48 hrs; format: functional, cell-based
How it was run: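 HepG2 cells treated with compound or DMSO seeded in upper Transwell chamber in serum-free medium with Matrigel; complete medium in lower chamber. After 48 h at 37°C, 5% CO₂, invaded cells crystal-violet stained and photographed.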

Tubulin (Sus scrofa) = Tubulin (Sus scrofa) (UniProt P02554+P02550); assay: Inhibition of porcine brain tubulin polymerization assessed as reduction in rate and extent of tubulin assembly measured at 37 degC every 30 secs for 60 mins by fluorescence based assay
Sequence of Tubulin (Sus scrofa) (P02550 whole entry, looked up): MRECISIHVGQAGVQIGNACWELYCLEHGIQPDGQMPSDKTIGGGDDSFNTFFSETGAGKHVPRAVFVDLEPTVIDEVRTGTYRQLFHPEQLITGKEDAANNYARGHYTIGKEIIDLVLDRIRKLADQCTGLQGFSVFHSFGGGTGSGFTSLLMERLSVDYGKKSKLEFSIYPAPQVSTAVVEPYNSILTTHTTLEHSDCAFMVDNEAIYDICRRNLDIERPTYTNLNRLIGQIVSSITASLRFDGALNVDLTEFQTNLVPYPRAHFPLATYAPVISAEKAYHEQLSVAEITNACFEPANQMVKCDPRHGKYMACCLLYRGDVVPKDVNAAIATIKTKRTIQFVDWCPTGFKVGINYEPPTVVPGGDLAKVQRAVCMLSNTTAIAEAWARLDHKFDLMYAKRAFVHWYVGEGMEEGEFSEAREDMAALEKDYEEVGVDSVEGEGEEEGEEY
Sequence of Tubulin (Sus scrofa) (P02554 whole entry, looked up): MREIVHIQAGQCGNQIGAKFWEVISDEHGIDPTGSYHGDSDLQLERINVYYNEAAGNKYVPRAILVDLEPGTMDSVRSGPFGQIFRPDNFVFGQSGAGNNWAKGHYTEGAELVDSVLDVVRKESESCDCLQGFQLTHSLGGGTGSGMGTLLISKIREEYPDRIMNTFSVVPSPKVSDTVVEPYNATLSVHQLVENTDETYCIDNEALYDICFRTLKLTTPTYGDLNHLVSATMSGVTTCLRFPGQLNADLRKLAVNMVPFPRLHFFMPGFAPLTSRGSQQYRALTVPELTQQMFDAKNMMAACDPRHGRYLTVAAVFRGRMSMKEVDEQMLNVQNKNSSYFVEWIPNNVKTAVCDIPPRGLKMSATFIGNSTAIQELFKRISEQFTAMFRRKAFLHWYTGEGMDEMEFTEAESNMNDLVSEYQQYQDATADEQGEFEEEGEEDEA

HepG2 [8] = assay: Inhibition of mitotic exit in human HepG2 cells assessed as increase in nuclear phosphohistone H3 levels at 0.03 to 0.3 uM incubated for 48 hrs by Western blot analysis relative to control; format: functional, cell-based
Tubulin (Homo sapiens) [9] = target: T1, Tubulin (Homo sapiens); assay: Inhibition of tubulin polymerization in human HepG2 cells assessed as disruption of microtubule organization in cytosol at 0.3 uM incubated for 48 hrs by immunofluorescent staining; format: cell-based; how it was run: as §1
HepG2 [10] = assay: Induction of apoptosis in human HepG2 cells assessed as increase in cleaved caspase-3 level at 0.03 to 0.3 uM incubated for 48 hrs by Western blot analysis; format: functional, cell-based; how it was run: as §2
HepG2 [11] = assay: Inhibition of mitotic exit in human HepG2 cells assessed as increase in nuclear phosphohistone H3 levels at 100 uM incubated for 48 hrs by immunofluorescence assay relative to control; format: functional; parameters: scale not given: the % may be the effect or the level left
How it was run: (§4)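 HepG2 seeded at 4×10³/well, overnight adhesion, treated 48 h. Fixed 15 min in 4% formaldehyde, permeabilized with Triton X-100, BSA-blocked, anti-phospho-histone H3 (Ser10) at 4°C overnight, fluorescent anti-rabbit secondary, DAPI counterstain. Fluorescence read relative to DMSO control; PHH3-positive cells counted in random fields as % of total. At least two experiments.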

A549 = assay: Cytotoxicity in human A549 cells assessed as reduction in cell viability incubated for 48 hrs by MTT assay; format: functional, cell-based; conditions: A549, 48 h; how it was run: as §3
HepG2 [12] = assay: Induction of apoptosis in human HepG2 cells assessed as early apoptotic cells level at 0.3 uM incubated for 24 hrs by Annexin V-FITC/PI staining based flow cytometry (reference value: 4.02%); format: functional
OVCAR-3 = assay: Cytotoxicity in human OVCAR3 cells assessed as reduction in cell viability incubated for 48 hrs by MTT assay; format: functional, cell-based; conditions: OVCAR-3, 48 h; how it was run: as §3
HepG2 [13] = assay: Induction of apoptosis in human HepG2 cells assessed as necrotic cells level at 0.3 uM incubated for 24 hrs by Annexin V-FITC/PI staining based flow cytometry (reference value: 1.48%); format: functional
HepG2 [14] = assay: Inhibition of mitotic exit in human HepG2 cells assessed as increase in nuclear phosphohistone H3 levels incubated for 48 hrs by immunofluorescence assay; format: functional, cell-based; how it was run: as §4
HeLa = assay: Cytotoxicity in human HeLa cells assessed as reduction in cell viability incubated for 48 hrs by MTT assay; format: functional, cell-based; how it was run: as §3
HepG2 [15] = assay: Inhibition of cell migration in human HepG2 cells incubated for 48 hrs by wound healing assay; format: functional, cell-based
How it was run: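 HepG2 seeded at 15×10⁴/well in triplicate overnight. Confluent monolayers scratched with a pipette tip, PBS-washed, medium with 0.3 μM compound added. Wounds photographed at 0, 24, 48, 72 h; wound area measured by image analysis. At least two separate experiments.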

Sequence of Cell division cycle protein 20 homolog (Q12834 whole entry): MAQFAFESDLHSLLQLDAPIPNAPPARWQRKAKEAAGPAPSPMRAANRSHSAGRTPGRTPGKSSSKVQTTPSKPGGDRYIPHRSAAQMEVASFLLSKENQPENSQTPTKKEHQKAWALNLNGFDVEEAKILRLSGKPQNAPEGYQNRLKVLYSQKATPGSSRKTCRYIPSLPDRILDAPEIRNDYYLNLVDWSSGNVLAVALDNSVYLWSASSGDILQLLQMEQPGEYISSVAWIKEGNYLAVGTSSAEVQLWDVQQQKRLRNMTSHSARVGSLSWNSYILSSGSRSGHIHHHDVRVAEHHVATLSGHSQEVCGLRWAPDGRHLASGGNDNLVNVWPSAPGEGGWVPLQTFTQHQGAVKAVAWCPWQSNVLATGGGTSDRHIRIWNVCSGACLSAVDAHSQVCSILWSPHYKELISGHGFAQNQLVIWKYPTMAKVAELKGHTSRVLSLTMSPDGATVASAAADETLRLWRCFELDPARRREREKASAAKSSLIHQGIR

Kd [1]	SMILES	IC50 (HepG2 [5])	IC50 (MCF7)	IC50 (A-375)	IC50 (Caov-3 cell line)	IC50 (A549)	IC50 (OVCAR-3)	IC50 (HeLa)	further results
119000 nM	Nc1nc(F)nc2c1ncn2C(NC(=O)OCCN1CCOCC1)C(Cl)(Cl)Cl (stereo not given)	600 nM	200 nM	700 nM	1500 nM	1500 nM	1700 nM	300 nM	inhibition (Tubulin (Homo sapiens) [2]): Active; Activity (HepG2 [3]): 4.71%; Activity (HepG2 [4]): Active; Activity (HepG2 [6]): 57.7%; inhibition (HepG2 [7]): Active; inhibition (Tubulin (Sus scrofa)): Dose-dependent effect; Activity (HepG2 [8]): Active; inhibition (Tubulin (Homo sapiens) [9]): Active; Activity (HepG2 [10]): Active; Activity (HepG2 [11]): 10%; Activity (HepG2 [12]): 37.35%; Activity (HepG2 [13]): 0.24%; Activity (HepG2 [14]): Dose-dependent effect; inhibition (HepG2 [15]): Dose-dependent effect
161000 nM	Cc1ncc([N+](=O)[O-])n1CCOC(=O)NC(n1cnc2c(N)nc(F)nc21)C(Cl)(Cl)Cl (stereo not given)	600 nM	800 nM	500 nM	1200 nM	3600 nM	1500 nM	1900 nM	–

— ChEMBL document CHEMBL4402600, “Discovery of a Dual Tubulin Polymerization and Cell Division Cycle 20 Homologue Inhibitor via Structural Modification on Apcin” (J Med Chem, 2020)
